Assay results gathered from unrelated publications.
Lines come from different studies, so protocols differ.
Target: Receptor-interacting serine/threonine-protein kinase 2 (RIPK2, Homo sapiens, UniProt O43353)

Structure (SMILES)	test	conditions	endpoint	value
C#Cc1cc(-c2cc(Nc3nc(N[C@@H](C)c4ccc(F)cn4)ncc3Cl)n[nH]2)ccc1C=O	enzyme activity, inhibitor	0.2 µM	inhibition	14.7%
CCCCC(=O)Nc1ccc(-c2ccc3ncn(CCC)c(=O)c3c2)cn1	binding, competition with immobilised ligand	0.5 µM	remaining binding	98%
C=CC(=O)N1CCC([C@@H]2CCNc3c(C(N)=O)c(-c4ccc(Oc5ccccc5)cc4)nn32)CC1	enzyme activity, inhibitor	1 µM	inhibition	96%
CC(C)S(=O)(=O)c1ccc2nccc(Nc3ccc4sc(C5CCCC5)nc4c3)c2c1	enzyme activity, inhibitor	1 µM	activity vs control	2.5%
Cc1ccc(NC(=O)c2ccnc(C(F)(F)F)c2)cc1-c1cc(OCCO)nc(N2CCOCC2)c1	binding, competition with immobilised ligand	1 µM	remaining binding	63%
COc1ccc2oc(-c3ccc4nc(N)oc4c3)c/c(=N\c3ccccc3NC(=O)CCN)c2c1	binding	1 µM	remaining binding	112%
COc1ccc2[nH]c3c4[nH]c5ccc(OC)cc5c4c4c(c3c2c1)C(=O)NC4=O	binding, competition with immobilised ligand	1 µM	remaining binding	60%
CO[C@@H]1[C@H](N(C)C(=O)c2ccccc2)C[C@H]2O[C@]1(C)n1c3ccccc3c3c4c(c5c6ccccc6n2c5c31)C(=O)NC4	enzyme activity, inhibitor	1 µM	inhibition	0%
